What was measured:
Mus musculus [1] = assay: Compound was tested for antidepressant activity against reserpine induced ptosis in mice after intraperitoneal administration.; value ranges from 27-31; type: functional; conditions: ip
How it was run: (§1)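 Female CD1 mice (18-22 g) received the drug in distilled water/gum tragacanth ip at multiple doses (7-20 mice/dose), given together with reserpine (2 mg/kg iv). One hour later, palpebral ptosis (half or more of the lid closed) was scored all-or-none. Screening dose was at most 50% of the seizure threshold dose.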

Mus musculus [2] = assay: Serotonergic activity was determined by measuring the potentiation of 5-hydroxytryptophan in mice upon ip administration; type: functional
How it was run: (§2)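 Drug was injected ip in distilled water/gum tragacanth to female CD1 mice (18-22 g) at multiple doses (7-20 mice/dose), 30 min before a threshold dose of L-5-HTP (200 mg/kg ip). Mice were held singly in small cages, and tremor was scored all-or-none over the 20 min after L-5-HTP.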

Mus musculus [3] = assay: Ability to modify turning behavior of mice after intraperitoneal administration; type: functional; conditions: ip, read-out: MED
How it was run: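 Female CD1 mice (25-30 g) were lesioned by stereotaxic injection of 6-OHDA (10 μg in 1 μL saline with 1 mg/mL ascorbic acid) into the right striatum under pentobarbitone (60 mg/kg ip). Seven days later, drug in distilled water/gum tragacanth was given ip at multiple doses (7-20 mice/dose). Ipsilateral turns were counted for 2 min starting 30 min post-dose.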

[4] = (§3) Acute toxicity in mice after intraperitoneal administration.; conditions: mouse, in vivo, ip, LD50
Mus musculus [5] = assay: Antidepressant activity against reserpine induced ptosis in mice after intraperitoneal administration.; type: functional; conditions: ip; how it was run: as §1
Mus musculus [6] = assay: Compound was tested for antidepressant activity against reserpine induced ptosis in mice after intraperitoneal administration.; value ranges from 4-7; type: functional; conditions: ip; how it was run: as §1
Mus musculus [7] = assay: Serotonergic activity by measuring the potentiation of 5-hydroxy tryptophan in mice upon ip administration; value ranges from 19-31; type: functional; how it was run: as §2
Mus musculus [8] = assay: as §3; conditions: in vivo, ip
Mus musculus [9] = assay: Compound was tested for antidepressant activity against reserpine induced ptosis in mice after intraperitoneal administration.; value ranges from 11-16; type: functional; conditions: ip; how it was run: as §1
Mus musculus [10] = assay: Serotonergic activity by measuring the potentiation of 5-hydroxy tryptophan in mice upon ip administration; value ranges from 3.8-4.9; type: functional; how it was run: as §2
Mus musculus [11] = assay: Compound was tested for antidepressant activity against reserpine induced ptosis in mice after intraperitoneal administration.; value ranges from 4.0-5.7; type: functional; conditions: ip; how it was run: as §1
Mus musculus [12] = assay: Compound was tested for antidepressant activity against reserpine induced ptosis in mice after intraperitoneal administration.; value ranges from 16-20; type: functional; conditions: ip; how it was run: as §1
Mus musculus [13] = assay: Serotonergic activity by measuring the potentiation of 5-hydroxy tryptophan in mice upon ip administration; value ranges from 17-20; type: functional; how it was run: as §2
[14] = Compound was tested for acute toxicity in mice after intraperitoneal administration; type: organism-based; conditions: mouse, in vivo, ip
How it was run: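 Female CD1 mice in groups of 5-10 received drug or vehicle (distilled water with gum tragacanth) ip. LD50 was derived graphically.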

Mus musculus [15] = assay: Serotonergic activity by measuring the potentiation of 5-hydroxy tryptophan in mice upon ip administration; value ranges from 4.4-5.7; type: functional; how it was run: as §2
Mus musculus [16] = assay: Compound was tested for antidepressant activity against reserpine induced ptosis in mice after intraperitoneal administration.; value ranges from 5.9-7.3; type: functional; conditions: ip; how it was run: as §1
Mus musculus [17] = assay: Compound was tested for antidepressant activity against reserpine induced ptosis in mice after intraperitoneal administration.; value ranges from 24-55; type: functional; conditions: ip; how it was run: as §1
Mus musculus [18] = assay: Compound was tested for antidepressant activity against reserpine induced ptosis in mice after intraperitoneal administration.; value ranges from 11-34; type: functional; conditions: ip; how it was run: as §1
Mus musculus [19] = assay: Compound was tested for antidepressant activity against reserpine induced ptosis in mice after intraperitoneal administration; 50% activity at this maximal tested dose; type: functional; conditions: ip; how it was run: as §1
Mus musculus [20] = assay: Serotonergic activity by measuring the potentiation of 5-hydroxy tryptophan in mice upon ip administration; value ranges from 4.9-6.7; type: functional; how it was run: as §2

Row | Structure (SMILES) | ED50 (Mus musculus [2]) [mg/kg] | minimal effective dose (Mus musculus [3]) [mg/kg] | LD50 [4] [mg/kg] | ED50 (Mus musculus [5]) [mg/kg] | other results
1 | Cc1cc(-c2ccccc2)nnc1NCCN(C)C | > 30 | 10 | 118 | – | ED50 (Mus musculus [1]): 29 mg/kg
2 | CCCN(CCC)CCNc1nnc(-c2ccccc2)cc1C | > 30 | 2 | 76 | > 30 | –
3 | Cc1cc(-c2ccccc2)nnc1NCCN1CCOCC1.Cl | – | – | – | – | ED50 (Mus musculus [6]): 5 mg/kg; ED50 (Mus musculus [7]): 24 mg/kg; LD50 (Mus musculus [8]): 63 mg/kg
4 | Cc1cc(C)c(NCCN2CCOCC2)nn1 | > 50 | > 10 | > 100 | > 50 | –
5 | Cc1cc(-c2ccccc2)nnc1NCC(C)N1CCOCC1 (stereo not given) | > 15 | 2 | 54 | – | ED50 (Mus musculus [9]): 13 mg/kg
6 | c1ccc(-c2cc(Cc3ccc4ccccc4c3)c(NCCN3CCOCC3)nn2)cc1 | > 100 | 2 | 275 | > 50 | –
7 | Clc1ccc(Cc2cc(-c3ccccc3)nnc2NCCN2CCOCC2)cc1 | > 30 | 10 | 180 | > 30 | –
8 | Cc1cc(-c2cccs2)nnc1NCCN1CCOCC1 | – | > 10 | 59 | – | ED50 (Mus musculus [10]): 4.2 mg/kg; ED50 (Mus musculus [11]): 4.8 mg/kg
9 | Cc1cc(-c2ccc([N+](=O)[O-])cc2)nnc1NCCN1CCOCC1 | – | – | 35 | – | –
10 | COc1ccccc1-c1cc(C)c(NCCN2CCOCC2)nn1 | > 10 | 0.5 | 40 | > 10 | –
11 | c1ccc(Cc2cc(-c3ccccc3)nnc2NCCN2CCOCC2)cc1 | > 50 | 2 | 131 | > 50 | –
12 | Cc1cc(-c2ccccc2)nnc1NCCCN | > 30 | 0.1 | 300 | 50 | –
13 | Cc1ccccc1-c1cc(C)c(NCCN2CCOCC2)nn1 | > 1 | > 1 | 5 | > 1 | –
14 | Br.Br.Cc1cc(-c2ccccc2O)nnc1NCCN1CCOCC1 | – | 0.1 | > 200 | – | ED50 (Mus musculus [12]): 16 mg/kg; ED50 (Mus musculus [13]): 17 mg/kg
15 | Br.Br.Cc1cc(-c2ccc(O)cc2)nnc1NCCN1CCOCC1 [MOXIRAPRINE DIBROMIDE] | > 100 | 0.1 | > 300 | > 40 | –
16 | Cc1cc(-c2ccc3ccccc3c2)nnc1NCCN1CCOCC1 | – | > 2 | 23 | > 10 | –
17 | Cc1cc(-c2ccccc2)nnc1NCCCN1CCOCC1 | > 25 | 2 | – | > 30 | LD50 [14]: 66 mg/kg
18 | N#Cc1cc(-c2ccccc2)nnc1NCCN1CCOCC1 [BAZINAPRINE] | – | 0.1 | – | – | ED50 (Mus musculus [15]): 5 mg/kg; ED50 (Mus musculus [16]): 6.6 mg/kg
19 | Cc1cc(-c2ccccc2F)nnc1NCCN1CCOCC1 | > 10 | 0.5 | 26 | > 10 | –
20 | Br.Br.Cc1cc(-c2cccc(O)c2)nnc1NCCN1CCOCC1 | > 30 | 10 | > 200 | > 50 | –
21 | CNCCNc1nnc(-c2ccccc2)cc1C | ≥ 30 | 2 | > 200 | – | ED50 (Mus musculus [17]): 36 mg/kg
22 | Cc1cc(-c2ccccc2)nnc1NCCN1CCOCC1C (stereo not given) | 30 | > 2 | 110 | – | ED50 (Mus musculus [18]): 20 mg/kg
23 | Cc1cccc(-c2cc(C)c(NCCN3CCOCC3)nn2)c1 | > 10 | > 2 | 23 | – | ED50 (Mus musculus [19]): 10 mg/kg
24 | Cc1cc(-c2ccc(Cl)cc2)nnc1NCCN1CCOCC1 | – | > 2 | 62 | > 10 | ED50 (Mus musculus [20]): 5.8 mg/kg

Source: ChEMBL document CHEMBL1124408, “3-aminopyridazine derivatives with atypical antidepressant, serotonergic, and dopaminergic activities” (J Med Chem, 1989)
